{"data": "Measured values from different studies", "HTR2B": "5-hydroxytryptamine receptor 2B (HTR2B, Homo sapiens, UniProt P41595)", "HTR2C": "5-hydroxytryptamine receptor 2C (HTR2C, Homo sapiens, UniProt P28335)", "note": "Lines come from different studies, so protocols differ."}
{"SMILES": "COc1cc2c(cc1OC)-c1c(OC)c(OC)cc3c1[C@H](C2)N(C)CC3", "target": "HTR2B", "test": "ligand displacement, radioligand", "conditions": "10 µM", "quantity": "inhibition", "result": "92%"}
{"SMILES": "CN1CCC[C@H]1c1cccnc1", "target": "HTR2C", "test": "ligand displacement", "conditions": "50 µM", "quantity": "inhibition", "result": "-24.7%"}
{"SMILES": "[2H]c1c([2H])c([C@]2([2H])CCCN2C(=O)C(C)(C)Oc2ccc3cn[nH]c3c2)c([2H])c([2H])c1C([2H])([2H])[2H]", "target": "Serine/threonine-protein kinase Nek6 (NEK6, Homo sapiens, UniProt Q9HC98)", "test": "binding, competition with immobilised ligand", "conditions": "1 µM", "quantity": "remaining binding", "result": "100%"}
{"SMILES": "CC[C@H](C)[C@H](NC(=O)[C@H](CO)NC(=O)[C@H](Cc1ccc(O)cc1)NC(=O)[C@H](CC(=O)O)NC(=O)[C@H](CO)NC(=O)[C@@H](NC(=O)[C@H](Cc1ccccc1)NC(=O)[C@@H](NC(=O)CNC(=O)[C@H](CCC(=O)O)NC(=O)[C@@H](C)NC(=O)[C@@H](N)Cc1ccc(O)cc1)[C@@H](C)O)[C@@H](C)CC)C(=O)N[C@@H](C)C(=O)N[C@@H](CCSC)C(=O)N[C@@H](CC(=O)O)C(=O)N[C@@H](CCCCN)C(=O)N[C@H](C(=O)N[C@@H](Cc1c[nH]cn1)C(=O)N[C@@H](CCC(N)=O)C(=O)N[C@@H](CCC(N)=O)C(=O)N[C@@H](CC(=O)O)C(=O)N[C@@H](Cc1ccccc1)C(=O)N[C@H](C(=O)N[C@@H](CC(N)=O)C(=O)N[C@@H](Cc1c[nH]c2ccccc12)C(=O)N[C@@H](CC(C)C)C(=O)N[C@@H](CC(C)C)C(=O)N[C@@H](C)C(=O)N[C@@H](CCC(N)=O)C(=O)NCC(=O)N1CCC[C@H]1C(=O)N[C@@H](CO)C(=O)N[C@@H](CO)C(=O)NCC(=O)N[C@@H](C)C(=O)N1CCC[C@H]1C(=O)N1CCC[C@H]1C(=O)N1CCC[C@H]1C(=O)N[C@@H](CO)C(=O)N[C@@H](CCCCN)C(N)=O)C(C)C)[C@@H](C)CC", "target": "Glucagon receptor (Mus musculus, UniProt Q61606)", "test": "cAMP, agonist", "quantity": "Emax", "result": "< 20%"}
{"SMILES": "c1cncc([C@@H]2CCCN2)c1", "target": "HTR2B", "test": "ligand displacement", "conditions": "50 µM", "quantity": "inhibition", "result": "-2.22%"}
{"SMILES": "Nc1ncnc2c1ncn2[C@@H]1O[C@H](C[C@@H](N)CC[C@H](N)C(=O)O)[C@@H](O)[C@H]1O", "target": "mRNA cap guanine-N(7) methyltransferase (RNMT, Homo sapiens, UniProt O43148)", "test": "enzyme activity, inhibitor", "conditions": "3.125 µM", "quantity": "inhibition", "result": "40.9%"}
{"SMILES": "CCOC(=O)Cc1c2c3c(cc(OC)c(OC)c3c3cc(OC)c(OC)cc13)CCN2C", "target": "HTR2B", "test": "ligand displacement, radioligand", "conditions": "10 µM", "quantity": "inhibition", "result": "43%"}
{"SMILES": "COc1cc(C(F)(F)F)c(OC)cc1C1CCCNC1 (stereo not shown)", "target": "HTR2B", "test": "G protein activation, agonist, BRET", "quantity": "Emax", "result": "84%"}
{"SMILES": "CC(C)CC(=O)OC[C@H]1O[C@@](C#N)(c2ccc3c(N)ncnn23)[C@H](O)[C@@H]1O", "target": "Prostaglandin G/H synthase 1 (PTGS1, Homo sapiens, UniProt P23219)", "test": "enzyme activity, inhibitor", "conditions": "20 µM", "quantity": "inhibition", "result": "6%"}
{"SMILES": "COc1cc2c3c(c1OC)-c1c(OC)ccc(O)c1CC3N(C)CC2 (stereo not shown)", "target": "HTR2C", "test": "ligand displacement, radioligand", "conditions": "10 µM", "quantity": "inhibition", "result": "60%"}
